Assay outcomes as filed in PubChem BioAssay.
In the library only some 2.8% were active in any assay of this set; here they are far more common.
HTRA1 inhibitor: HTRA1 serine protease inhibitors, primary screen, biochemical, fluorescence polarization, HTS. Q92743. recombinant HTRA1, FP-rhodamine activity-based probe. inhibition, % at 5.96 µM. 340,000 compounds, 0.5% hits. AID 504803, 2011; in the data active = inhibition above about 36%;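 note: 0% = enzyme with DMSO and 100% = wells lacking enzyme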
PAFAH1B2 inh: PAFAH1B2 enzyme inhibitors, primary screen, biochemical, fluorescence polarization, human. 340,000 compounds, 1.2% hits. inhibition, % at 3.39 µM. Platelet-activating factor acetylhydrolase IB subunit alpha2 (Homo sapiens), P68402. recombinant PAFAH1B2, FP-rhodamine activity probe;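 active = inhibition above the mean of all tested compounds plus 3 SD, cut at about 24% in these data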;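 note: 0% = enzyme with DMSO and 100% = wells lacking PAFAH1B2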
Target sequence (P68402 whole entry, looked up): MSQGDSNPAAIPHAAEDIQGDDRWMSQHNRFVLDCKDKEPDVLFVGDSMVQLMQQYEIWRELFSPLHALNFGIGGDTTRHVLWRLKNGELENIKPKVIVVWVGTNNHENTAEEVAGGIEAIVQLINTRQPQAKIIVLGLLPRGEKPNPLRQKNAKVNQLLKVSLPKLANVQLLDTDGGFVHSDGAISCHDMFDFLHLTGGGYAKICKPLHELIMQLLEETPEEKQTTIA
pPAFAH inh: pPAFAH enzyme inhibitors, primary screen, biochemical, fluorescence polarization, human; Platelet-activating factor acetylhydrolase (Homo sapiens), Q13093; recombinant pPAFAH, FP-rhodamine probe fluorescence polarization; inhibition, % at 3.39 µM; 330,000 compounds, 1.5% hits;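 active = inhibition above the mean inhibition across the screen plus 3 SD, cut at about 25% in these data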;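 note: inhibitors block binding of the rhodamine activity-based probe so polarization drops; 0% = enzyme with DMSO and 100% = wells lacking pPAFAH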
PAFAH1B3 inh: PAFAH1B3 enzyme inhibitors, primary screen, biochemical, fluorescence polarization, human; recombinant PAFAH1B3, FP-rhodamine probe; inhibition, % at 3.39 µM; 340,000 compounds, 0.28% hits;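 active = inhibition above the screen-wide average of all tested compounds plus 3 SD, cut at about 25% in these data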;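 note: 0% = enzyme with DMSO only and 100% = wells lacking PAFAH1B3 protein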
Target sequence (Q15102 whole entry, looked up): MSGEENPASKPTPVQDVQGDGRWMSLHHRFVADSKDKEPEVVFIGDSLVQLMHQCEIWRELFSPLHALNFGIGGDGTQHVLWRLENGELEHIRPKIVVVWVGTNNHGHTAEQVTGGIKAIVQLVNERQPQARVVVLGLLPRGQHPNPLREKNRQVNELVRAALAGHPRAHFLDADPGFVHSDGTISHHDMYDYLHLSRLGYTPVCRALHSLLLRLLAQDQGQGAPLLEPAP
PAFAH2 inh: PAFAH2 enzyme inhibitors, primary screen, biochemical, fluorescence polarization, human | Platelet-activating factor acetylhydrolase 2, cytoplasmic (Homo sapiens), Q99487 | recombinant PAFAH2, FP-rhodamine activity probe | inhibition, % at 3.39 µM | 340,000 compounds, 0.99% hits | AID 492956, 2010;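 active = inhibition above the mean over all tested compounds plus 3 SD, cut at about 30% in these data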;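 note: inhibitors block probe labeling of enzyme so polarization drops; 0% = enzyme with DMSO and 100% = wells lacking PAFAH2 protein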
mABHD4 FP: ABHD4 inhibitors, primary screen, biochemical, fluorescence polarization, mouse. 370,000 compounds, 0.54% hits. AID 720543, 2013. purified mABHD4, FP-Rh probe fluorescence polarization. inhibition, % at 8.92 µM;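 active = inhibition exceeding the mean over every tested compound plus 3 SD, cut at about 30% in these data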;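 note: 0% = plate median of compound wells and 100% = S159A mutant with DMSO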
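System: mouse ABHD4 enzyme, wild type / Medium: HEPES pH 7.0, NaCl, Pluronic buffer / Reagent: FP-Rh activity-based fluorescent probe / Control set: S159A mutant high control, sample median low control / Detection: fluorescence polarization with parallel and perpendicular emission, 525/598 nm / Schedule: 45 min + 60 min at 25 °C / Compound dosing: 8.92 µM, single dose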
pPAFAH confirm: pPAFAH (PLA2G7) enzyme inhibitors, confirmation, biochemical, fluorescence polarization, human | shares compounds with pPAFAH inh | recombinant pPAFAH, FP-Rh probe fluorescence polarization | inhibition, % at 3.39 µM | 2,300 compounds, 72% hits | AID 463230, 2010;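 active = mean inhibition of the triplicate above the hit cutoff set for the earlier primary screen, cut at about 25% in these data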;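 note: 0% = enzyme with DMSO and 100% = wells lacking pPAFAH enzyme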
* hit, by the source's call; · = no result given.

SMILES	HTRA1 inhibitor	PAFAH1B2 inh	pPAFAH inh	PAFAH1B3 inh	PAFAH2 inh	mABHD4 FP	pPAFAH confirm
N#Cc1c(SCC(=O)Nc2nc3ccc(Br)cc3s2)sc2c(O)cc(=O)[nH]c12	-16.6	11.6	51.2*	19.2	17.4	-4.4	41.7*
O=C(Nc1cccc(Cl)c1)Nc1nnc(-c2ccncc2)s1	-38.7	6.8	41.8*	-4.4	8.5	-29.1	34.6*
N#Cc1c(-c2ccccc2Cl)cc(-c2ccccc2)nc1Br	-44.4	0.8	35.2*	-4.8	3.4	-6.4	16.3
C=CCN(C(=O)[C@@H](C)[C@@H](O)c1ccc(C(C)=O)cc1)c1ccccc1	·	·	·	·	·	2.7	·
N=C1/C(=C\c2ccc(-c3cccc(Cl)c3)o2)C(=O)N=C2SC=C(c3ccccc3)N12	-56.4	2.6	42.7*	2.4	-15.0	-21.6	39.6*
Cc1cc(N/N=C/c2ccc(O)cc2O)c2ccccc2n1	4.8	-0.8	1.1	4.5	1.8	2.1	·
CCCCOCCCNC(=O)C[C@H]1C[C@@]2(C(=O)OC)C(=C[C@H](C(C)(C)C)O[C@@H]2C)N(Cc2cccc3ccccc23)C1=O	·	·	·	·	·	-5.9	·
CCCc1cc(=O)[nH]c(SCC(N)=O)n1	7.4	5.5	1.4	-0.1	5.4	-4.7	·
COc1cc(NC(=O)c2ccccc2)c(C)cc1NC(=O)CSc1nnc(-c2ccco2)n1Cc1ccco1	·	·	·	·	·	-2.2	·
Cc1ccc(S(=O)(=O)Nc2nnc(CC(C)(C)C)s2)cc1	-4.4	5.1	0.1	3.3	0.5	-2.3	·
CN(C)c1ccc(NC2=C([N+](=O)[O-])CS(=O)(=O)C2)cc1	21.1	1.6	39.4*	12.5	3.3	29.2	6.7
Cc1cccc(C)c1-n1cccc1/C=C1\SC(=S)N(c2cccc(C(=O)O)c2)C1=O	-144.9	0.2	50.2*	-5.2	-11.6	-20.4	50.9*
N#CC1=C(N)C2=C(N3CCCCC3)CCCC2C1(C#N)C#N (configuration not stated)	35.1	25.9*	38.0*	46.1*	39.6*	·	4.8
CC(C)(C)c1ccc(S(=O)(=O)N2CCCC2C(=O)N2CCc3ccccc3C2)cc1 (configuration not stated)	·	·	·	·	·	-2.2	·
COCc1cc(=O)n2[nH]c(-c3ccsc3-n3c(C)ccc3C)cc2n1	35.2	8.0	46.4*	15.6	54.4*	14.7	18.5
O=[N+]([O-])c1cccc(NC(=S)Nc2nc(-c3ccccc3Cl)cs2)c1	-28.6	8.5	38.5*	8.0	-36.6	-6.1	23.0
CC(C)=CCC/C(C)=C/CNC(=O)C[C@H]1C[C@H](C(=O)N2CCCCC2)[C@@]2(C)c3[nH]c4cc(-c5ccco5)ccc4c3CCN2C1=O	-12.8	1.5	41.4*	5.2	8.4	4.5	23.5
N#Cc1c(SCC(=O)Nc2nc3ccccc3s2)sc2c(O)cc(=O)[nH]c12	-15.1	18.8	40.7*	27.6*	34.5*	-23.1	30.6*
CN(C)/C=C/C(=O)/C=C/c1ccc(Cl)cc1Cl	19.6	4.9	37.6*	4.2	9.0	6.3	4.0
COc1ccc([N+](=O)[O-])cc1NC(=O)COC(=O)C12CC3CC(CC(O)(C3)C1)C2	5.6	·	·	·	·	-1.2	·
O=C(Nc1cc(Cl)ccc1F)C1CCCN1S(=O)(=O)c1cccc2cccnc12 (configuration not stated)	·	·	·	·	·	-1.2	·
COc1cc(/C=C/C(=O)OCC(=O)N(C)Cc2ccccc2)cc(OC)c1OC	-2.2	3.4	2.1	5.2	9.3	6.6	·
Cc1ccc(-n2c(CCC(=O)O)ccc2-c2cccs2)cc1	1.7	7.5	50.6*	3.0	6.6	-8.3	12.8
C[C@H]1C(c2ccccc2F)O[C@]2(C[C@H](O)c3c(ccc4ccccc34)O2)C[C@@H]1O (some centres not stated)	·	·	·	·	·	-2.4	·
Nc1cc(C(=O)O)c(N)c2c1C(=O)c1ccccc1C2=O	82.0*	56.4*	74.0*	73.0*	65.8*	·	53.7*
O=C(COC(=O)c1cc2c(s1)CCC2)Nc1ccc(F)cc1	-6.4	-0.9	43.6*	10.3	86.8*	-1.4	38.0*
CC(C)(C)OC(=O)NCc1cc(F)ccc1/C=C/S(=O)(=O)NC1CCCC1	·	·	·	·	·	-10.9	·
